A selection: hits, their analogues and other compounds. The true share with any hit is near 1.3%.
G6PDH CS – L. mesenteroides G6PDH inhibitors, counter-screen for G6PDH-coupled screening assays, biochemical, Leuconostoc mesenteroides enzyme | inhibition, % at 5 µM | AID 1020, 2008 | glucose-6-phosphate dehydrogenase [Leuconostoc mesenteroides] | actives 0.12% (n = 200,000) | Purified L. mesenteroides G6PDH, diaphorase/resazurin coupled fluorescence, 45 min; in the data active = inhibition above about 50%
PfGluPho inh – PfG6PD enzyme inhibitors, primary screen, biochemical, fluorescence intensity, uHTS; glucose-6-phosphate dehydrogenase-6-phosphogluconolactonase (Plasmodium falciparum 3D7); PfGluPho enzyme, NADPH resazurin-diaphorase fluorescence; inhibition, % at 20 µM; actives 0.78% (n = 350,000);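 active = inhibition reaching at least a set limit at 20 µM in the primary screen, cut at about 59% in these data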;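 also: 0% = DMSO wells with substrate and 100% = DMSO wells lacking glucose-6-phosphate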
HKDC1 inh – HKDC1 hexokinase inhibitors, primary screen, biochemical, fluorescence, uHTS | Q2TB90 | recombinant HKDC1, G6PDH/diaphorase resazurin coupled fluorescence | inhibition, % at 20 µM | actives 0.16% (n = 340,000) | AID 493160, 2011;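 active = inhibition above about 35% when tested at 20 µM, limit read from the data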;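 also: plate controls were DMSO wells with enzyme for no effect and DMSO wells lacking enzyme for full effect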
Target sequence (Q2TB90 whole entry, looked up): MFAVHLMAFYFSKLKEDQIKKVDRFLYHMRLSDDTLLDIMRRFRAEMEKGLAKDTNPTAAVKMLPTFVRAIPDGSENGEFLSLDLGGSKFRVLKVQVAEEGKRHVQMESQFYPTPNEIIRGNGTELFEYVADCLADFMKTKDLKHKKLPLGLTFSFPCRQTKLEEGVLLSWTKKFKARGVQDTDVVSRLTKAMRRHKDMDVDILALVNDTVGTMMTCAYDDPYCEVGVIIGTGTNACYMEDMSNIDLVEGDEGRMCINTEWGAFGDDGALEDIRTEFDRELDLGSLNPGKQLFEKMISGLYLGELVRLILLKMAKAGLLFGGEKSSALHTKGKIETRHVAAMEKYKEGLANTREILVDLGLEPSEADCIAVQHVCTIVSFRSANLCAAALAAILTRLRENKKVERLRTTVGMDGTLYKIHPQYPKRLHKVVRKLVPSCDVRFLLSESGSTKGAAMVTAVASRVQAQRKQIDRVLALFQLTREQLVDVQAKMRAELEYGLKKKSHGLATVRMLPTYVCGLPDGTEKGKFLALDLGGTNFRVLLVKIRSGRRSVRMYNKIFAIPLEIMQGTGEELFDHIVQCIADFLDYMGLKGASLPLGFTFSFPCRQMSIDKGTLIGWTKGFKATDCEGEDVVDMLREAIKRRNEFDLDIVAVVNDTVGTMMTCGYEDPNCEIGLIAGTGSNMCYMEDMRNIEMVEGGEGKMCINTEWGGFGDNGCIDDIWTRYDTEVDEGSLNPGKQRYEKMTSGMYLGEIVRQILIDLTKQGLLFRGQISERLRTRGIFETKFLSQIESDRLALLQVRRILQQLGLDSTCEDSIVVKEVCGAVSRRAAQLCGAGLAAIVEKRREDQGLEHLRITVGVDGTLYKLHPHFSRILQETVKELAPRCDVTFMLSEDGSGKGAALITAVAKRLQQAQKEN
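Test system: recombinant HKDC1 (HK5) hexokinase enzyme, produced in-house; Amount: enzyme 5 µg/mL final; Buffer or medium: Tris pH 8.0 buffer with MgCl2, Tween-20, BSA, BME; Reagent: glucose and ATP substrates; Doses: 20 µM test compound, 1% DMSO; Incubation: 90 min reaction incubation at room temperature, dark; Detection: resorufin fluorescence at 613 nm.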
Diaph act CS – compounds boosting diaphorase resazurin reduction – biochemical, uHTS, resorufin fluorescence, counter-screen for diaphorase-coupled primary assays, primary screen. Diaphorase/resazurin coupled assay, 16 min; stronger effect = higher value; 1 = vehicle wells, 0 = NADH-free wells. activation factor at 20 µM. actives 0.005% (n = 190,000). AID 1229, 2008;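 active = diaphorase activity raised at least twofold by the compound at 20 µM; inactive = activation factor below 2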
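System – purified diaphorase enzyme from Clostridium kluyveri · Input – enzyme 0.07 U/mL final · Also added – final NADH 0.114 mM, resazurin 0.1 mM · Measured by – fluorescence of resorufin, 544 nm excitation, 590 nm emission · Timing – 16 min enzyme reaction, ambient temperature · Measure – resorufin increase flagging diaphorase activators or reducers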
Diaph inh CS – diaphorase inhibitors and chemical oxidizers, primary screen, counter-screen for diaphorase-coupled primary assays, biochemical, uHTS, resorufin fluorescence; diaphorase resazurin-to-resorufin fluorescence, NADH, 16 min; bacterial (C. kluyveri) enzyme, not human; inhibition, % at 20 µM; actives 0.69% (n = 190,000);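 active = primary screen inhibition at 20 µM above a set limit, cut at about 50% in these data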;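 also: plate controls were DMSO with full reaction for no effect and wells lacking NADH for full effect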
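Test system: bacterial diaphorase enzyme (C. kluyveri); Quantity: 0.14 U/mL diaphorase, enzyme working solution; Times: reaction incubation of 16 min at room temperature; Measured by: fluorescence of resorufin formed from resazurin, Ex 544/Em 590 nm; Benchmarks: positive control minus NADH, DMSO neutral control.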
PfG6PD confirm – PfG6PD inhibitors, hit retest, confirmation, biochemical, fluorescence intensity, single concentration; shares compounds with PfGluPho inh; recombinant PfGluPho, NADPH-diaphorase-resazurin fluorescence; inhibition, % at 20 µM; actives 34% (n = 2,400); AID 504753, 2011;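 active = inhibition of at least 50% at 20 µM in any single replicate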;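 also: 0% = DMSO with substrate and 100% = DMSO lacking glucose-6-phosphate substrate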
Diaphorase 10uM – diaphorase inhibitors and chemical oxidizers, confirmation, counter-screen for P. falciparum G6PD inhibitor project, biochemical, fluorescence intensity, 10 µM NADPH; shares compounds with PfGluPho inh; diaphorase-coupled resazurin reduction, NADPH 10 uM; inhibition, % at 20 µM; actives 39% (n = 820);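 active = average inhibition reaching 50% or more with the compound at 20 µM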;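 also: resorufin red fluorescence formed as diaphorase reduces resazurin using NADPH; 0% = DMSO with enzyme and 100% = DMSO without enzyme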
Diaphorase 30uM – diaphorase inhibitors and chemical oxidizers, confirmation, counter-screen for P. falciparum G6PD inhibitor project, biochemical, fluorescence intensity, 30 µM NADPH; shares compounds with PfGluPho inh; Diaphorase/resazurin coupled assay, resorufin fluorescence; inhibition, % at 20 µM; actives 29% (n = 820); AID 504863, 2011;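 active = inhibition averaging 50% or more, tested at 20 µM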;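 also: 0% = DMSO with enzyme and 100% = DMSO wells lacking diaphorase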
An asterisk follows results filed as active.

What do the screens show for `CCOc1ccc(-n2c(SCc3cc(=O)oc4cc(C)ccc34)nnc2-c2cccnc2)cc1`?
G6PDH CS: -23; PfGluPho inh: 16; HKDC1 inh: -4; Diaph act CS: 0.8; Diaph inh CS: 16

Results for COc1ccccc1/C=N/NC(=O)CC(=O)Nc1ccc(Cl)c(Cl)c1 ?
G6PDH CS: -2; PfGluPho inh: 106*; HKDC1 inh: 5; Diaph act CS: 0.7; Diaph inh CS: 26; PfG6PD confirm: 44

How did COc1ccc(NS(=O)(=O)c2cc(NC(=O)c3cnccn3)ccc2OC)cc1Br do in these assays?
G6PDH CS: 3; PfGluPho inh: -9; HKDC1 inh: -1; Diaph act CS: 0.8; Diaph inh CS: 22

How did CCOC(=O)N1CCN(C(=O)Nc2ccc3oc(C)nc3c2)CC1 do in these assays?
G6PDH CS: 3; PfGluPho inh: 62*; HKDC1 inh: -6; Diaph act CS: 0.9; Diaph inh CS: 6; PfG6PD confirm: -4

What do the screens show for `COc1ccc2[nH]c(=O)c(CNc3cccc(C)c3)cc2c1`?
G6PDH CS: 42; PfGluPho inh: 69*; HKDC1 inh: 20; Diaph act CS: 0.6; Diaph inh CS: 40; PfG6PD confirm: -2

How did CC(=O)N(Cc1c(C)nn(-c2ccccc2)c1Cl)c1ccc(Cl)cc1 do in these assays?
G6PDH CS: 7; PfGluPho inh: -7; HKDC1 inh: 2; Diaph act CS: 0.9; Diaph inh CS: 8

What do the screens show for `COc1ccc(-n2cccc2/C=C2\C(=N)N3N=C(C(C)C)SC3=NC2=O)cc1`?
G6PDH CS: -4; PfGluPho inh: -20; HKDC1 inh: -5; Diaph act CS: 0.8; Diaph inh CS: 24

What do the screens show for `Cc1ccc(C(=O)N(CC(=O)Nc2ccc(Cl)c(Cl)c2)Cc2ccco2)cc1`?
G6PDH CS: 6; PfGluPho inh: -7; HKDC1 inh: 7; Diaph act CS: 0.9; Diaph inh CS: 12

How did Cn1c(=O)[nH]c(=O)c2c1[nH]c(=S)n2CCCc1ccccc1 do in these assays?
PfGluPho inh: 75*; HKDC1 inh: -4; PfG6PD confirm: 49*; Diaphorase 10uM: -34; Diaphorase 30uM: -6

How did Cc1nn(C(=O)CNS(=O)(=O)c2ccccc2)c(C)c1Sc1ccc(Cl)cc1 do in these assays?
G6PDH CS: 11; PfGluPho inh: 80*; HKDC1 inh: 4; Diaph act CS: 0.9; Diaph inh CS: 14; PfG6PD confirm: 20

How did COc1cc(C(=O)NCC(=O)NNC(=O)CN(C)S(=O)(=O)c2ccc(Cl)cc2)cc(OC)c1OC do in these assays?
PfGluPho inh: -10; HKDC1 inh: 2

What do the screens show for `COc1ccccc1NC(=O)Nc1nn(C)c2cccc(N(C)C)c12`?
PfGluPho inh: 64*; HKDC1 inh: 12; PfG6PD confirm: 21

How did CC(C)C[C@H](NC(=O)C1(c2ccccc2)CCN(C(=O)OC(C)(C)C)CC1)C(=O)N1CCC[C@H]1C(=O)O do in these assays?
PfGluPho inh: 4; HKDC1 inh: -2

Results for COc1cc(OC)c(Cl)cc1N ?
G6PDH CS: 6; PfGluPho inh: 37; HKDC1 inh: 4; Diaph act CS: 0.8; Diaph inh CS: 23

Results for CCOC(=O)c1c(C)n(C)c2cc(Br)c(O)c(O)c12 ?
PfGluPho inh: 68*; HKDC1 inh: 0; PfG6PD confirm: 18

How did CN(C)c1ccc(NC(=S)c2ccc3ccccc3n2)cc1 do in these assays?
PfGluPho inh: 67*; HKDC1 inh: -17; PfG6PD confirm: 37

Results for Cc1cccc(OCC(=O)NCC(=O)N/N=C/c2c(C)[nH]c3ccccc23)c1 ?
PfGluPho inh: 63*; HKDC1 inh: -1; PfG6PD confirm: 26

Results for CC1=C(C(=O)OCc2ccccc2)C(c2cccnc2)n2nnnc2N1 (centres undefined) ?
G6PDH CS: 13; PfGluPho inh: 61*; HKDC1 inh: 2; Diaph act CS: 0.9; Diaph inh CS: 12; PfG6PD confirm: 31

How did N#C/C(=C/c1ccc(N2CCOCC2)o1)c1ccc(Cl)cc1 do in these assays?
G6PDH CS: -7; PfGluPho inh: 78*; HKDC1 inh: -4; Diaph act CS: 1; Diaph inh CS: 5; PfG6PD confirm: 12

What do the screens show for `CC1=C(SCCC#N)S/C(=C2\SC(C)=C(SCCC#N)S2)S1`?
G6PDH CS: 2; PfGluPho inh: 60*; HKDC1 inh: 1; Diaph act CS: 0.7; Diaph inh CS: 26; PfG6PD confirm: 3

How did COc1ccc(OC)c(/C=N/NC(=O)c2c(C)nc3ccc(C)cn23)c1 do in these assays?
PfGluPho inh: 62*; HKDC1 inh: -2; PfG6PD confirm: 43

What do the screens show for `COc1ccc(-n2c(SCC(=O)C(C)(C)C)nc3c(sc(=S)n3-c3ccccc3)c2=O)c(OC)c1`?
PfGluPho inh: 78*; HKDC1 inh: -14

Results for Cc1cccn2c(=O)c3cc(C(=O)NC4CCCC4)c(=N)n(CCc4ccccc4)c3nc12 ?
PfGluPho inh: 9; HKDC1 inh: -9

Results for NS(=O)(=O)c1ccc(Nc2nc(-c3ccc(O)cc3O)cs2)cc1 ?
G6PDH CS: 20; PfGluPho inh: 69*; HKDC1 inh: -9; Diaph act CS: 0.8; Diaph inh CS: 23; PfG6PD confirm: -2

How did CCCSc1nc(=O)n2cc(C)ccc2n1 do in these assays?
G6PDH CS: -13; PfGluPho inh: -2; HKDC1 inh: -15; Diaph act CS: 0.9; Diaph inh CS: 8

What do the screens show for `O=c1nc(/C=C/c2cccn2-c2ccc([N+](=O)[O-])cc2)cc(C(F)(F)F)[nH]1`?
G6PDH CS: 7; PfGluPho inh: 1; HKDC1 inh: 16; Diaph act CS: 0.7; Diaph inh CS: 33
